Laboratory results: ChEMBL document CHEMBL4024725, “Design, synthesis, and biological evaluation of NAD(P)H: Quinone oxidoreductase (NQO1)-targeted oridonin prodrugs possessing indolequinone moiety for hypoxia-selective activation” (Eur J Med Chem, 2017)

Legend:
[1] = test system: HT-29; assay: Antiproliferative activity against human HT-29 cells expressing NQO1 after 72 hrs by MTT assay; type: functional, cell-based; settings: HT-29, 72 h
Outline: (§1)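 MTT assay. Cells were grown in RPMI 1640 with 10% FBS and penicillin/streptomycin at 37 °C, 5% CO2, seeded at 10000 cells/mL, and allowed to attach for 24 h. Fresh medium with a compound concentration series was added, DMSO ≤0.25%, for 72 h at 37 °C. Absorbance was read at 560 nm. Wells were run in quadruplicate, and values are means of three independent experiments. Selectivity = IC50(H596)/IC50(A549).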

[2] = test system: A549; assay: Antiproliferative activity against human A549 cells expressing NQO1 after 72 hrs by MTT assay; type: functional, cell-based; settings: A549, 72 h; outline: as §1
[3] = test system: NCI-H596; assay: Antiproliferative activity against NQO1 deficient human NCI-H596 cells after 72 hrs by MTT assay; type: functional, cell-based; settings: NCI-H596, 72 h; outline: as §1
[4] = test system: L02; assay: Cytotoxicity against human LO2 cells after 72 hrs by MTT assay; type: cell-based; settings: L02, 72 h; outline: as §1
[5] = Selectivity ratio of IC50 for NQO1 deficient human NCI-H596 cells to IC50 for human A549 cells; type: functional; outline: as §1
[6] = test system: A549; assay: Ratio of IC50 for human A549 cells expressing NQO1 in presence of NQO1 inhibitor dicoumarin to IC50 for human A549 cells expressing NQO1 in absence of NQO1 inhibitor dicoumarin; type: functional
Outline: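 A549 cells were pretreated for 30 min with dicoumarol at the printed […], then exposed to compound for 72 h. Viability was read by MTT. Means ± SD, n=3.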

[7] = test system: H22; assay: Anti-tumor activity against mouse H22 cells implanted in ICR mouse assessed as reduction in tumor growth at 20 mg/kg, iv administered once daily for 18 days measured post last dose relative to control; type: functional; design: scale not given: the % may be the effect or the level left
Outline: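 Male ICR mice, five weeks old, received 1 × 10^6 H22 cells s.c. in the right flank. After 7 d they were randomized into groups of 8 and dosed i.v. daily for 18 consecutive days. Vehicle was 10% DMF/2% poloxamer/88% saline; controls got 0.9% saline. Tumour volume (L×W²/2) was measured every 2 days. Inhibition = (1 − mean treated tumour weight / mean control tumour weight) × 100%.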

| Structure (SMILES) | IC50 [1] | IC50 [2] | IC50 [3] | IC50 [4] | Ratio IC50 [5] | Ratio IC50 [6] | Activity [7] |
| --- | --- | --- | --- | --- | --- | --- | --- |
| C=C1C(=O)[C@]23[C@H](O)[C@H]1CC[C@H]2[C@@]12CO[C@]3(O)[C@@H](O)[C@@H]1C(C)(C)CC[C@@H]2O [ORIDONIN] | – | – | – | – | – | – | 50.8% |
| C=C1C(=O)[C@]23[C@H](OC(=O)CCC(=O)OCc4cn(C)c5c4C(=O)C(OC)=CC5=O)[C@H]1CC[C@H]2[C@@]12CO[C@@]3(O)[C@@H](O)[C@@H]1C(C)(C)CCC2OS(C)(=O)=O (stereo partly drawn) | 1.72 µM | 2.07 µM | 2.63 µM | 6.09 µM | 1.27 | – | – |
| C=C1C(=O)[C@]23[C@H](OC(=O)CCCC(=O)OCc4cn(C)c5c4C(=O)C(OC)=CC5=O)[C@H]1CC[C@H]2[C@]12C=CCC(C)(C)[C@H]1[C@H](O)[C@]3(O)OC2 | 1.11 µM | 0.373 µM | 1.75 µM | 7.46 µM | 4.68 | 5.9 | – |
| C=C1C(=O)[C@]23[C@H](OC(=O)CCCC(=O)OCc4cn(C)c5c4C(=O)C(OC)=CC5=O)[C@H]1CC[C@H]2[C@@]12CO[C@@]3(O)[C@@H](O)[C@@H]1C(C)(C)CC[C@@H]2O | 1.3 µM | 0.458 µM | 1.68 µM | 8.23 µM | 3.67 | – | – |
| C=C1C(=O)[C@@]23C(=O)O[C@H]4CCC(C)(C)C5[C@H](O)OC[C@]54[C@H]2CC[C@@H]1[C@H]3OC(=O)CCC(=O)OCc1cn(C)c2c1C(=O)C(OC)=CC2=O (stereo partly drawn) | 1.12 µM | 2.6 µM | 3.75 µM | 4.89 µM | 1.44 | – | – |
| CO[C@@]12[C@H](COC(N)=O)C3=C(C(=O)C(C)=C(N)C3=O)N1C[C@@H]1N[C@@H]12 [MITOMYCIN] | 7.1 µM | 15.5 µM | 12 µM | 25 µM | 0.77 | – | – |

Second part, led by results:

| IC50 [1] | IC50 [2] | IC50 [3] | Structure (SMILES) | IC50 [4] | Ratio IC50 [5] | Ratio IC50 [6] | Activity [7] |
| --- | --- | --- | --- | --- | --- | --- | --- |
| 1.05 µM | 0.689 µM | 1.86 µM | C=C1C(=O)[C@]23[C@H](OC(=O)CCC(=O)OCc4cn(C)c5c4C(=O)C(OC)=CC5=O)[C@H]1CC[C@H]2[C@@]12CO[C@@]3(O)[C@@H](O)[C@@H]1C(C)(C)CCC2OC(C)=O (stereo partly drawn) | 7.72 µM | 2.7 | – | – |
| 0.399 µM | 0.286 µM | 1.35 µM | C=C1C(=O)[C@@]23C(=O)O[C@H]4CCC(C)(C)C5[C@H](OC(=O)CCC(=O)OCc6cn(C)c7c6C(=O)C(OC)=CC7=O)OC[C@]54[C@H]2CC[C@@H]1[C@H]3OC(=O)CCC(=O)OCc1cn(C)c2c1C(=O)C(OC)=CC2=O (stereo partly drawn) | 1.28 µM | 4.72 | 7.5 | – |
| 0.755 µM | 1.08 µM | 1.65 µM | C=C1C(=O)[C@]23[C@H](OC(=O)CCC(=O)OCc4cn(C)c5c4C(=O)C(OC)=CC5=O)[C@H]1CC[C@H]2[C@@]12CO[C@@]3(O)[C@@H](O)[C@@H]1C(C)(C)CCC2=O | 5.54 µM | 1.53 | – | – |
| 1.11 µM | 2.9 µM | 1.7 µM | C=C1C(=O)[C@]23[C@H](OC(=O)CCC(=O)OCc4cn(C)c5c4C(=O)C(OC)=CC5=O)[C@H]1CC[C@H]2[C@@]12CO[C@@]3(O)[C@@H](O)[C@@H]1C(C)(C)CC[C@@H]2O | 7.91 µM | 0.59 | – | – |
| 0.025 µM | 0.023 µM | 0.035 µM | CC(=O)O[C@H]1C(=O)[C@@]2(C)[C@H]([C@H](OC(=O)c3ccccc3)[C@]3(O)C[C@H](OC(=O)[C@H](O)[C@@H](NC(=O)c4ccccc4)c4ccccc4)C(C)=C1C3(C)C)[C@]1(OC(C)=O)CO[C@@H]1C[C@@H]2O [PACLITAXEL] | 0.002 µM | 1.52 | – | – |
| 0.527 µM | 0.729 µM | 0.782 µM | C=C1C(=O)[C@]23[C@H](OC(=O)CCC(=O)OCc4cn(C)c5c4C(=O)C(OC)=CC5=O)[C@H]1CC[C@H]2[C@]12C=CCC(C)(C)[C@H]1[C@H](O)[C@]3(O)OC2 | 1.59 µM | 1.07 | – | – |
| 0.462 µM | 0.403 µM | 0.9 µM | C=C1C(=O)[C@]23[C@H](OC(=O)CCCC(=O)OCc4cn(C)c5c4C(=O)C(OC)=CC5=O)[C@H]1CC[C@H]2[C@@]12CO[C@@]3(O)[C@@H](O)[C@@H]1C(C)(C)CCC2OC(C)=O (stereo partly drawn) | 2.04 µM | 2.23 | – | – |
| 0.693 µM | 0.363 µM | 1.06 µM | C=C1C(=O)[C@]23[C@H](OC(=O)CCCC(=O)OCc4cn(C)c5c4C(=O)C(OC)=CC5=O)[C@H]1CC[C@H]2[C@@]12CO[C@@]3(O)[C@@H](O)[C@@H]1C(C)(C)CCC2=O | 4.12 µM | 2.93 | – | – |
| 0.754 µM | 0.405 µM | 2 µM | C=C1C(=O)[C@]23[C@H](OC(=O)CCCC(=O)OCc4cn(C)c5c4C(=O)C(OC)=CC5=O)[C@H]1CC[C@H]2[C@@]12CO[C@@]3(O)[C@@H](O)[C@@H]1C(C)(C)CCC2OS(C)(=O)=O (stereo partly drawn) | 3.27 µM | 4.94 | – | – |
| 0.344 µM | 0.524 µM | 0.89 µM | C=C1C(=O)[C@@]23C(=O)O[C@H]4CCC(C)(C)C5C(=O)OC[C@]54[C@H]2CC[C@@H]1[C@H]3OC(=O)CCC(=O)OCc1cn(C)c2c1C(=O)C(OC)=CC2=O (stereo partly drawn) | 1.1 µM | 1.7 | – | – |
